Results taken from ChEMBL document CHEMBL1123302, “Antagonists of substance P. Further modifications of substance P antagonists obtained by replacing either positions 7, 9 or 7, 8 and 11 of SP with D-amino acid residues” (J Med Chem, 1986).

Experiments:
[1] = biological target: Metabotropic glutamate receptor 3 (Rattus norvegicus) (UniProt P31422); experiment: Antagonistic activity against Glutamate receptor in rat spinal cord at concentration of 10 uM.; type: functional, tissue-based
Outline: (§1)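 Neonatal rat spinal cord, hemisected sagittally, superfused at 1 mL/min with oxygenated Krebs-Henseleit medium containing 0.5% urethane at room temperature. Agonists were given in 2-mL doses in the superfusate. Antagonist was superfused continuously for at least 15 min before agonist retesting. Read-out was ventral root depolarization (DC potential, ventral root vs cord body), measured as amplitude and area of response.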

[2] = biological target: Metabotropic glutamate receptor 3 (Rattus norvegicus) (UniProt P31422); experiment: Antagonistic activity against Glutamate receptor in rat spinal cord at concentration of 50 uM.; type: functional, tissue-based; outline: as §1
Substance-P receptor = Substance-P receptor (Rattus norvegicus, UniProt P14600); experiment: Histamine releasing activity of Substance P from isolated rat peritoneal mast cells; type: functional
Outline: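 Histamine release from isolated rat peritoneal mast cells, method of Fretwell et al. Dose-response curves were built over a range of concentrations, and EC50 values were calculated from the curves.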

[3] = biological target: Substance-P receptor (Cavia porcellus) (UniProt P30547); experiment: In vitro inhibition of substance P (6-11) hexapeptide induced contractions of the guinea pig ileum at 5 uM.; type: tissue-based
Outline: (§2)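 Agonist (SP or SP(6-11)-hexapeptide) dose-response curves on a 3-min cycle with 1-min contact, then washout. Dose ratio = agonist EC50 with antagonist / EC50 alone. At least two preparations per compound; ratios below 2 taken as insignificant.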

[4] = biological target: Substance-P receptor (Cavia porcellus) (UniProt P30547); experiment: Antagonistic activity against Substance P receptor in guinea pig ileum at concentration of 1 uM.; type: functional, tissue-based
Outline: (§3)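 Distal ileum from Dunkin-Hartley guinea pigs (300-350 g, both sexes), held in a 5-mL bath of Krebs solution at 37 °C gassed with 95% O2/5% CO2. Agonist dose-response curves ran on a 3-min cycle with 1-min contact, then washout. Dose ratio = agonist EC50 with antagonist / EC50 alone. At least two preparations per compound; ratios below two were taken as insignificant.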

[5] = biological target: Substance-P receptor (Cavia porcellus) (UniProt P30547); experiment: In vitro inhibition of substance P induced contractions of the guinea pig ileum at 5 uM.; type: tissue-based; outline: as §2
[6] = biological target: Substance-P receptor (Cavia porcellus) (UniProt P30547); experiment: Antagonistic activity against Substance P(6-11) receptor in guinea pig ileum at concentration of 1 uM.; type: functional, tissue-based; outline: as §3
[7] = biological target: Substance-P receptor (Rattus norvegicus) (UniProt P14600); experiment: Antagonistic activity against Substance P receptor in rat spinal cord at concentration of 10 uM.
[8] = biological target: Substance-P receptor (Rattus norvegicus) (UniProt P14600); experiment: Antagonistic activity against Substance P receptor in rat spinal cord at concentration of 50 uM.
[9] = tested on: muscarinic acetylcholine receptor (Rattus norvegicus); experiment: Antagonistic activity against Carbachol receptor in rat spinal cord at concentration of 10 uM.
[10] = tested on: muscarinic acetylcholine receptor (Rattus norvegicus); experiment: Antagonistic activity against Carbachol receptor in rat spinal cord at concentration of 50 uM.
[11] = biological target: Substance-P receptor (Rattus norvegicus) (UniProt P14600); experiment: Antagonistic activity against Substance P(6-11) receptor in rat spinal cord at concentration of 10 uM.
[12] = biological target: Substance-P receptor (Rattus norvegicus) (UniProt P14600); experiment: Antagonistic activity against Substance P(6-11) receptor in rat spinal cord at concentration of 50 uM.
[13] = biological target: Metabotropic glutamate receptor 3 (Rattus norvegicus) (UniProt P31422); experiment: Antagonistic activity against Glutamate receptor in rat spinal cord at concentration of 0.5 uM.; type: functional, tissue-based; outline: as §1
[14] = biological target: Metabotropic glutamate receptor 3 (Rattus norvegicus) (UniProt P31422); experiment: Antagonistic activity against Glutamate receptor in rat spinal cord at concentration of 1.0 uM.; type: functional, tissue-based; outline: as §1
[15] = biological target: Metabotropic glutamate receptor 3 (Rattus norvegicus) (UniProt P31422); experiment: Antagonistic activity against Glutamate receptor in rat spinal cord at concentration of 10.0 uM.; type: functional, tissue-based; outline: as §1
[16] = biological target: Metabotropic glutamate receptor 3 (Rattus norvegicus) (UniProt P31422); experiment: Antagonistic activity against Glutamate receptor in rat spinal cord at concentration of 5.0 uM.; type: functional, tissue-based; outline: as §1
[17] = biological target: Metabotropic glutamate receptor 3 (Rattus norvegicus) (UniProt P31422); experiment: Antagonistic activity against Glutamate receptor in rat spinal cord at concentration of 50.0 uM.; type: functional, tissue-based; outline: as §1
[18] = biological target: Substance-P receptor (Cavia porcellus) (UniProt P30547); experiment: Antagonistic activity against Substance P receptor in guinea pig ileum at concentration of 0.5 uM.; type: functional, tissue-based; outline: as §3
[19] = biological target: Substance-P receptor (Cavia porcellus) (UniProt P30547); experiment: Antagonistic activity against Substance P receptor in guinea pig ileum at concentration of 1.0 uM.; type: functional, tissue-based; outline: as §3
[20] = biological target: Substance-P receptor (Cavia porcellus) (UniProt P30547); experiment: (§4) Antagonistic activity against Substance P receptor in guinea pig ileum at concentration of 10.0 uM.; type: functional, tissue-based; outline: as §3
[21] = biological target: Substance-P receptor (Cavia porcellus) (UniProt P30547); experiment: (§5) Antagonistic activity against Substance P receptor in guinea pig ileum at concentration of 5.0 uM.; type: functional, tissue-based; outline: as §3
[22] = biological target: Substance-P receptor (Cavia porcellus) (UniProt P30547); experiment: as §4; type: functional, tissue-based; outline: as §3; remark: listed apart in the source
[23] = biological target: Substance-P receptor (Cavia porcellus) (UniProt P30547); experiment: Antagonistic activity against Substance P(6-11) receptor in guinea pig ileum at concentration of 0.5 uM.; type: functional, tissue-based; outline: as §3
[24] = biological target: Substance-P receptor (Cavia porcellus) (UniProt P30547); experiment: Antagonistic activity against Substance P(6-11) receptor in guinea pig ileum at concentration of 1.0 uM.; type: functional, tissue-based; outline: as §3
[25] = biological target: Substance-P receptor (Cavia porcellus) (UniProt P30547); experiment: as §5; type: functional, tissue-based; outline: as §3; remark: listed apart in the source
[26] = biological target: Metabotropic glutamate receptor 3 (Rattus norvegicus) (UniProt P31422); experiment: Antagonistic activity against Glutamate receptor in rat spinal cord at concentration of 25 uM.; type: functional, tissue-based; outline: as §1
[27] = biological target: Substance-P receptor (Cavia porcellus) (UniProt P30547); experiment: In vitro inhibition of substance P induced contractions of the guinea pig ileum at 10 uM.; type: tissue-based; outline: as §2
[28] = biological target: Substance-P receptor (Rattus norvegicus) (UniProt P14600); experiment: Antagonistic activity against Substance P receptor in rat spinal cord at concentration of 25 uM.
[29] = biological target: Substance-P receptor (Rattus norvegicus) (UniProt P14600); experiment: Antagonistic activity against Substance P(6-11) receptor in rat spinal cord at concentration of 25 uM.
[30] = biological target: Metabotropic glutamate receptor 3 (Rattus norvegicus) (UniProt P31422); experiment: Antagonistic activity against Glutamate receptor in rat spinal cord at concentration of 5 uM.; type: functional, tissue-based; outline: as §1
[31] = biological target: Substance-P receptor (Cavia porcellus) (UniProt P30547); experiment: In vitro inhibition of substance P (6-11) hexapeptide induced contractions of the guinea pig ileum at 10 uM.; type: tissue-based; outline: as §2
[32] = biological target: Metabotropic glutamate receptor 3 (Rattus norvegicus) (UniProt P31422); experiment: Antagonistic activity against Glutamate receptor in rat spinal cord at concentration of 20 uM.; type: functional, tissue-based; outline: as §1
[33] = biological target: Substance-P receptor (Rattus norvegicus) (UniProt P14600); experiment: Antagonistic activity against Substance P receptor in rat spinal cord at concentration of 20 uM.
[34] = biological target: Substance-P receptor (Rattus norvegicus) (UniProt P14600); experiment: Antagonistic activity against Substance P(6-11) receptor in rat spinal cord at concentration of 20 uM.

Sequence of Metabotropic glutamate receptor 3 (Rattus norvegicus) (P31422 23-879 limits assumed): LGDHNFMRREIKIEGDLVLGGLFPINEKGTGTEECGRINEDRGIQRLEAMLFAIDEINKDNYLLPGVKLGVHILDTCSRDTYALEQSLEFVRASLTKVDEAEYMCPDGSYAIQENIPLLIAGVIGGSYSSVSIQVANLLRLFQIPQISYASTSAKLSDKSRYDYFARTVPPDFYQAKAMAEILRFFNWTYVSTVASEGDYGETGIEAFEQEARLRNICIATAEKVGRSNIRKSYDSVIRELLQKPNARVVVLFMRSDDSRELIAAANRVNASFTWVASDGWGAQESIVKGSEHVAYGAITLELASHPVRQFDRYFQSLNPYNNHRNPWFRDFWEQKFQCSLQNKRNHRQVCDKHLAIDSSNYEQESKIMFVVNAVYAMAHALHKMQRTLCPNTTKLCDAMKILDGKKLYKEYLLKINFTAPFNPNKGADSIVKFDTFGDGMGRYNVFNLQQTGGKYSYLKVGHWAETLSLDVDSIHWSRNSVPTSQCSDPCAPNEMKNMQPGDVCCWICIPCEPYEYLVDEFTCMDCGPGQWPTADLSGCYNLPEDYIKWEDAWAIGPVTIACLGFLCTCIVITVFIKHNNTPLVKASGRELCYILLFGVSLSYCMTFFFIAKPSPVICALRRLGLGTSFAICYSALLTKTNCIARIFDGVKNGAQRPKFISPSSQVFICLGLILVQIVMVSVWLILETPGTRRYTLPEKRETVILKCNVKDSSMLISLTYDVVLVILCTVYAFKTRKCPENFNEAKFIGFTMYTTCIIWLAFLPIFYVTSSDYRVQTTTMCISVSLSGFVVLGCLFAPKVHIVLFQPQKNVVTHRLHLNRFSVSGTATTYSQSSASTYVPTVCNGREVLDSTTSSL
Sequence of Substance-P receptor (Rattus norvegicus) (P14600 whole entry, looked up): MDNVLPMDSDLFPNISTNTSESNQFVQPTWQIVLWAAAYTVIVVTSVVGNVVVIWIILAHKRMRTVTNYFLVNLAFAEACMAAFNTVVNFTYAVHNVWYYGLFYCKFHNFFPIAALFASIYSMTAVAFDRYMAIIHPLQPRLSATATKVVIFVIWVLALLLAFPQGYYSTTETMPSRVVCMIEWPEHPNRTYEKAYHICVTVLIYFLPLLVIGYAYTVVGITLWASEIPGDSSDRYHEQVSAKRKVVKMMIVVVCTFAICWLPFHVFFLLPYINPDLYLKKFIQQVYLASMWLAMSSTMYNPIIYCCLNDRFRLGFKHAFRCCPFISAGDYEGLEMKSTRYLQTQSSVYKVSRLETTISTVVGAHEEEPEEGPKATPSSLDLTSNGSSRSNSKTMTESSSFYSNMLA
Sequence of Substance-P receptor (Cavia porcellus) (P30547 whole entry): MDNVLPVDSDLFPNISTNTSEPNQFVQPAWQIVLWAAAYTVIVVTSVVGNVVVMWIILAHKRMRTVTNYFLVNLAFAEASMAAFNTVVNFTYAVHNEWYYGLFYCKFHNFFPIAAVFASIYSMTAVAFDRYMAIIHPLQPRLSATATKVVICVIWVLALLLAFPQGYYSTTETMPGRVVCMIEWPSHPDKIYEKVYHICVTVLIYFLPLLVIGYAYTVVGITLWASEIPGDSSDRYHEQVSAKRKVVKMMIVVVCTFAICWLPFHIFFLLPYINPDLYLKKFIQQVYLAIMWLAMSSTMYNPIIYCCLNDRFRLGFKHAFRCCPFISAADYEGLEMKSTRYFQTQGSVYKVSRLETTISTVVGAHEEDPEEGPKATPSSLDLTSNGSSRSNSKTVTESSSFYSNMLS
Sequence of Substance-P receptor (P14600 whole entry): as the sequence (P14600 whole entry, looked up) above

SMILES: COC(=O)[C@H](CCSC)NC(=O)[C@H](CC(C)C)NC(=O)[C@@H](Cc1c[nH]c2ccccc12)NC(=O)[C@H](Cc1ccccc1)NC(=O)[C@@H](Cc1ccccc1)NC(=O)[C@H](CCCN=C(N)N)NC(=O)[C@H](CC(N)=O)NC(=O)OC(C)(C)C
- Change in amplitude response [1]: -3%
- Change in amplitude response [2]: 11%
- IC50 (Substance-P receptor): 500 µM
- Activity [3]: 16 dose ratio
- Activity [4]: < 2 dose ratio
- Activity [5]: 2.1 dose ratio
- Activity [6]: 4.4 dose ratio
- Change in amplitude response [7]: 15%
- Change in amplitude response [8]: -17%
- Change in amplitude response [9]: -26%
- Change in amplitude response [10]: -40%
- Change in amplitude response [11]: -56%
- Change in amplitude response [12]: -79%

SMILES: COC(=O)[C@@H](CCSC)NC(=O)[C@@H](CC(C)C)SCCNC(=O)[C@@H](Cc1ccccc1)NC(=O)[C@H](Cc1ccccc1)NC(=O)[C@H](CCC(N)=O)NC(=O)[C@H](CCC(N)=O)NC(=O)[C@H]1CCCN1C(=O)[C@H](CCCCNC(=O)OCc1ccccc1)NC(=O)[C@H]1CCCN1C(=O)[C@H](CCCN=C(N)N)NC(=O)OCc1ccccc1
- Change in amplitude response [13]: -7%
- Change in amplitude response [14]: -12%
- Change in amplitude response [15]: -31%
- Change in amplitude response [16]: -23%
- Change in amplitude response [17]: -25%
- Activity [18]: 2.4 dose ratio
- Activity [19]: 3.4 dose ratio
- Activity [20]: 52 dose ratio
- Activity [21]: 38 dose ratio
- Activity [22]: 52 dose ratio
- Activity [23]: 4.2 dose ratio
- Activity [24]: 20.1 dose ratio
- Activity [25]: 38 dose ratio

SMILES: COC(=O)[C@@H](CCSC)NC(=O)[C@H](CC(C)C)NC(=O)CNC(=O)[C@@H](Cc1c[nH]c2ccccc12)NC(=O)[C@@H](Cc1c[nH]c2ccccc12)NC(=O)[C@H](CCC(N)=O)NC(=O)[C@H](CCC(N)=O)NC(=O)[C@@H]1CCCN1C(=O)[C@H](CCCCNC(=O)OCc1ccccc1)NC(=O)[C@@H]1CCCN1C(=O)[C@H](CCCN=C(N)N)NC(=O)OCc1ccccc1
- Change in amplitude response [1]: -3%
- Change in amplitude response [26]: -13%
- Activity [27]: 10.5 dose ratio
- Change in amplitude response [7]: 19%
- Change in amplitude response [28]: 18%
- Change in amplitude response [9]: -6%
- Change in amplitude response [10]: -24%
- Change in amplitude response [11]: -33%
- Change in amplitude response [29]: -77%
- Change in amplitude response [12]: -75%

SMILES: COC(=O)[C@@H](CCSC)NC(=O)[C@H](CC(C)C)SCCNC(=O)[C@@H](Cc1ccccc1)NC(=O)[C@H](Cc1ccccc1)NC(=O)[C@H](CCC(N)=O)NC(=O)[C@H](CCC(N)=O)NC(=O)[C@H]1CCCN1C(=O)[C@H](CCCCNC(=O)OCc1ccccc1)NC(=O)[C@H]1CCCN1C(=O)[C@H](CCCN=C(N)N)NC(=O)OCc1ccccc1
- Change in amplitude response [2]: -5%
- Change in amplitude response [30]: 5%
- Activity [3]: 21.6 dose ratio
- Activity [27]: 15.2 dose ratio
- Activity [5]: 4.5 dose ratio
- Activity [31]: 49.3 dose ratio

SMILES: COC(=O)[C@H](CCSC)NC(=O)[C@H](CC(C)C)NC(=O)[C@@H](Cc1c[nH]c2ccccc12)NC(=O)[C@H](Cc1ccccc1)NC(=O)[C@@H](Cc1ccccc1)NC(=O)[C@H](CCCN=C(N)N)NC(=O)[C@H](CC(N)=O)NC(=O)[C@@H]1CCCN1C(=O)[C@H](CCCCNC(=O)OCc1ccccc1)NC(=O)[C@@H]1CCCN1C(=O)[C@H](CCCN=C(N)N)NC(=O)OC(C)(C)C
- Change in amplitude response [32]: -9%
- Activity [3]: 5.1 dose ratio
- Activity [4]: 3.1 dose ratio
- Activity [5]: 2.8 dose ratio
- Activity [6]: 3.1 dose ratio
- Change in amplitude response [33]: 17%
- Change in amplitude response [34]: -85%

SMILES: COC(=O)[C@@H](CCSC)NC(=O)[C@H](CC(C)C)N(C)C(=O)CN(C)C(=O)[C@H](Cc1ccccc1)NC(=O)[C@@H](Cc1ccccc1)NC(=O)[C@H](CCC(N)=O)NC(=O)[C@H](CCC(N)=O)NC(=O)C1CCCN1C(=O)[C@H](CCCCNC(=O)OCc1ccccc1)NC(=O)C1CCCN1C(=O)[C@H](CCCN=C(N)N)NC(=O)OCc1ccccc1 (stereo in doubt)
- Change in amplitude response [13]: 6%
- Change in amplitude response [14]: 0%
- Change in amplitude response [15]: -35%
- Change in amplitude response [16]: 0%

SMILES: COC(=O)[C@@H](CCSC)NC(=O)[C@H](CC(C)C)NC(=O)CN(C)C(=O)[C@H](Cc1ccccc1)NC(=O)[C@@H](Cc1ccccc1)NC(=O)[C@H](CCC(N)=O)NC(=O)[C@H](CCC(N)=O)NC(=O)C1CCCN1C(=O)OC(C)(C)C (stereo in doubt)
- Change in amplitude response [2]: -4%
- Activity [3]: < 2 dose ratio
- Activity [27]: < 2 dose ratio
- Activity [5]: < 2 dose ratio
- Activity [31]: < 2 dose ratio
- Change in amplitude response [28]: 7%
- Change in amplitude response [8]: -12%
- Change in amplitude response [29]: -29%
- Change in amplitude response [12]: -57%

SMILES: COC(=O)[C@@H](CCSC)NC(=O)[C@H](CC(C)C)NC(=O)CN(C)C(=O)[C@H](Cc1ccccc1)NC(=O)[C@@H](Cc1ccccc1)NC(=O)[C@H](CCC(N)=O)NC(=O)[C@H](CCC(N)=O)NC(=O)C1CCCN1C(=O)[C@H](CCCCNC(=O)OCc1ccccc1)NC(=O)C1CCCN1C(=O)[C@H](CCCN=C(N)N)NC(=O)OCc1ccccc1 (stereo in doubt)
- Change in amplitude response [26]: -24%
- Change in amplitude response [2]: -36%
- Change in amplitude response [30]: -15%
